Reference: ChEMBL document CHEMBL5252662, “Rimonabant-Based Compounds Bearing Hydrophobic Amino Acid Derivatives as Cannabinoid Receptor Subtype 1 Ligands” (ACS Med Chem Lett, 2023)
Active and inactive are the calls of the source. The rule behind the calls is not given here.

Key:
[1] = tested on: Mus musculus; assay: Induction of food uptake in CD-1 mouse model at 10 mg/kg, ip measured after 1 hr; type: functional, organism-based
Summary of the method: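 Mice dosed i.p. at 10 mg/kg and left 30 min. Each was then placed in an individual cage with 2 g of standard chow, and intake was measured over a 1 h test. Mean ± SEM from the same seven mice at each dose, compared with vehicle-treated animals.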

[2] = tested on: Mus musculus; assay: Antinociceptive activity in CD-1 mouse assessed as increase in response time to thermal nociceptive stimuli at 10 ug, icv measured at 15 to 120 mins; type: functional, organism-based; details: dose 10.0 µg, time lower […], time upper […]
Summary of the method: (§1)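 Single i.c.v. injection of 10 μg/10 μL; vehicle saline with 0.1% v/v DMSO. Response latency to thermal stimulus on hot plate recorded over time after dosing. Expressed as % maximum possible effect (%MPE) ± SEM, N = 7.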

[3] = tested on: Mus musculus; assay: Anti-inflammatory activity against zymosan-induced paw edema CD-1 mouse model assessed as reduction of increased paw volume at 100 ug,sc administered 30 mins prior to zymosan challenge and measured after 1 to 4 hrs; type: functional, organism-based; details: dose 100.0 µg, time lower […], time upper […]
[4] = target: T1, Cannabinoid receptor 1 (Rattus norvegicus, UniProt P20272); assay: Displacement of [3H]-WIN55212-2 from CB1R in rat brain membranes incubated for 60 mins by radioligand competitive binding assay; type: cell membranes, Membrane
[5] = tested on: Mus musculus; assay: Antinociceptive activity in CD-1 mouse assessed as increase in response time to thermal nociceptive stimuli at 10 ug, icv measured after 60 mins by hot plate test; type: functional, organism-based; details: dose 10.0 µg; summary of the method: as §1
[6] = target: T1, Cannabinoid receptor 1; assay: Agonist activity at rat brain membrane CB1 receptor assessed as stimulation of [35S]GTPgammaS binding incubated for 60 mins; type: cell membranes
[7] = target: Cannabinoid receptor 1 (Rattus norvegicus) (UniProt P20272); assay: Agonist activity at rat brain membrane CB1 receptor assessed as stimulation of [35S]GTPgammaS binding incubated for 60 mins relative to control; type: cell membranes; details: filed as agonist
Cannabinoid receptor 1 (Rattus norvegicus), sequence (P20272 whole entry): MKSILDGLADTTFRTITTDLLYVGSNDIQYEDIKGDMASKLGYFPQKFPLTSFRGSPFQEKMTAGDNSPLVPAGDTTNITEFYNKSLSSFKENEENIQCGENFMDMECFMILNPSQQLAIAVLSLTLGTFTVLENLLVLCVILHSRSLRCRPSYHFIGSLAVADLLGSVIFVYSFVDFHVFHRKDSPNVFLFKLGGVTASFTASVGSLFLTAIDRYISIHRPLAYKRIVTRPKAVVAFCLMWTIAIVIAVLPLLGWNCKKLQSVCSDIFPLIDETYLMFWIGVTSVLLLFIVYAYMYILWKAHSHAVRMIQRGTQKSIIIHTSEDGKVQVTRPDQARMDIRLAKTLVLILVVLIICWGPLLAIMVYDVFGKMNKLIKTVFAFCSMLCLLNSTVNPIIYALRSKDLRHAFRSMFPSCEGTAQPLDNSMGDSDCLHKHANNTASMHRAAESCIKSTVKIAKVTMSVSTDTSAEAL

T1 sequence (P20272 whole entry): as above

| Compound | Activity [1] | Ki [4] | also measured |
| --- | --- | --- | --- |
| Cc1c(C(=O)N[C@H](C(N)=O)C(C)(C)C)nn(-c2ccccc2)c1-n1cccc1 | inactive |  |  |
| CNC(=O)[C@@H](NC(=O)c1nn(-c2ccc(Cl)cc2)c(-n2cccc2)c1C)C(C)(C)C | Active |  | Activity [2]: Active; Activity [3]: Active |
| COC(=O)[C@@H](NC(=O)c1cc(-n2cccc2)n(-c2ccc(Cl)cc2)n1)C(C)C | inactive |  |  |
| Cc1c(C(=O)N[C@H](C(=O)O)C(C)C)nn(-c2ccc(Cl)cc2)c1-n1cccc1 |  | Not Active |  |
| Cc1c(C(=O)N[C@H](C(=O)O)C(C)C)nn(-c2ccccc2)c1-n1cccc1 |  | Not Active |  |
| CC(C)(C)[C@H](NC(=O)c1cc(-n2cccc2)n(-c2ccc(Cl)cc2)n1)C(=O)O |  | Not Active |  |
| CC(C)[C@H](NC(=O)c1cc(-n2cccc2)n(-c2ccccc2)n1)C(N)=O |  | Not Active |  |
| Cc1c(C(=O)N[C@H](C(N)=O)C(C)(C)C)nn(-c2ccc(Cl)cc2)c1-n1cccc1 | inactive |  |  |
| Cc1c(C(=O)c2cccc3ccccc23)c2cccc3c2n1[C@H](CN1CCOCC1)CO3 |  |  | Activity [5]: Active |
| CC(C)(C)[C@H](NC(=O)c1cc(-n2cccc2)n(-c2ccccc2)n1)C(=O)O |  | Not Active |  |
| CC(C)[C@H](NC(=O)c1cc(-n2cccc2)n(-c2ccccc2)n1)C(=O)O |  | Not Active |  |
| COC(=O)[C@@H](NC(=O)c1nn(-c2ccc(Cl)cc2Cl)c(-n2cccc2Cl)c1C)C(C)C | Active |  |  |
| COC(=O)[C@@H](NC(=O)c1nn(-c2ccc(Cl)cc2)c(-n2cccc2)c1C)C(C)(C)C | inactive |  |  |
| CNC(=O)[C@@H](NC(=O)c1nn(-c2ccc(Cl)cc2Cl)c(-n2cccc2Cl)c1C)C(C)(C)C |  | Not Active |  |
| CC(C)[C@H](NC(=O)c1cc(-n2cccc2)n(-c2ccc(Cl)cc2)n1)C(=O)O |  | Not Active |  |
| COC(=O)[C@@H](NC(=O)c1cc(-n2cccc2)n(-c2ccccc2)n1)C(C)(C)C | Active |  |  |
| Cc1c(C(=O)N[C@H](C(N)=O)C(C)(C)C)nn(-c2ccc(Cl)c(Cl)c2)c1-n1cccc1Cl | inactive |  | EC50 [6]: 1870 nM; Ki ([4]; read-out: Ki): 45 nM; Emax [7]: 70% |
| Cc1c(C(=O)N[C@H](C(=O)O)C(C)C)nn(-c2ccc(Cl)cc2Cl)c1-n1cccc1Cl |  | Not Active |  |
| COC(=O)[C@@H](NC(=O)c1cc(-n2cccc2)n(-c2ccc(Cl)cc2)n1)C(C)(C)C | inactive |  |  |
| Cc1c(C(=O)N[C@H](C(=O)O)C(C)(C)C)nn(-c2ccc(Cl)cc2Cl)c1-n1cccc1Cl |  | Not Active |  |
| Cc1c(C(=O)N[C@H](C(N)=O)C(C)C)nn(-c2ccc(Cl)c(Cl)c2)c1-n1cccc1Cl |  |  | EC50 [6]: 849 nM; Ki ([4]; read-out: Ki): 446 nM; Emax [7]: 60% |
| Cc1c(C(=O)N[C@H](C(=O)O)C(C)(C)C)nn(-c2ccccc2)c1-n1cccc1 |  | Not Active |  |
